In ChEMBL document CHEMBL1123760, “Synthesis and oral antifungal activity of novel azolylpropanolones and related compounds” (1987):
Values after ≈ are worked out from the molar mass of the structure shown.

Key:
Type in all cases: functional
[1] = tested on: Aspergillus fumigatus; experiment: In vitro antifungal activity against Aspergillus fumigatus
Outline: (§1)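 Broth microdilution MIC in Sabouraud's glucose broth; final inocula 1 × 10^5 cells/mL (yeast) or 1 × 10^5 conidia/mL (mold and dermatophyte).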

[2] = tested on: Trichophyton benhamiae; experiment: In vitro antifungal activity against Trichophyton asteroides; outline: as §1
[3] = tested on: Candida albicans; experiment: Minimum effective concentration for inhibition of pseudomycelium formation in Candida albicans; details: for minimal effective concentration: Candida albicans, read-out: MEC
Outline: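 C. albicans KE-2 (clinical isolate) at a final 1 × 10^6 yeast cells/mL in EMEM with 20% calf serum; compounds diluted by the same microtiter system as for MICs. After incubation, wells were Giemsa-stained (5% in phosphate buffer) and read by microscope. MEC is the lowest concentration preventing typical pseudomycelium formation.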

[4] = tested on: Candida albicans; experiment: In vitro antifungal activity against Candida albicans; outline: as §1
[5] = Aspergillus fumigatus, read-out: MIC
[6] = Trichophyton benhamiae, read-out: MIC
[7] = Candida albicans, read-out: MIC

| SMILES | MIC [1, 5] | MIC [2, 6] | MIC [4, 7] | MIC [2] | minimal effective concentration [3] | MIC [1] | MEC [3] | MIC [4] |
| --- | --- | --- | --- | --- | --- | --- | --- | --- |
| O=C(c1ccc(F)cc1)C(O)(Cn1cnnc1)c1ccc(Cl)cc1Cl (stereo not drawn) | > 100 µg/mL | > 100 µg/mL | > 100 µg/mL | – | > 20 µg/mL | – | – | – |
| O=S1O[C@H](c2ccccc2)[C@](Cn2cncn2)(c2ccc(Cl)cc2Cl)O1 (stereo partly drawn) | > 100 µg/mL | 0.1 µg/mL (≈ 0.244 µM) | > 100 µg/mL | – | 0.08 µg/mL | – | – | – |
| CCC[C@H]1OC(=O)O[C@]1(Cn1cncn1)c1ccc(Cl)cc1Cl | > 100 µg/mL | 1.6 µg/mL (≈ 4.49 µM) | 100 µg/mL (≈ 281 µM) | – | 0.16 µg/mL | – | – | – |
| Clc1ccc([C@@]2(Cn3cncn3)OCO[C@@H]2c2ccccc2)c(Cl)c1 | 12.5 µg/mL (≈ 33.2 µM) | 0.2 µg/mL (≈ 0.532 µM) | > 100 µg/mL | – | 0.08 µg/mL | – | – | – |
| CC(C)C(O)C(O)(Cn1cncn1)c1ccc(Cl)cc1Cl (stereo not drawn) | 50 µg/mL (≈ 151 µM) | 0.1 µg/mL (≈ 0.303 µM) | > 100 µg/mL | – | 0.04 µg/mL | – | – | – |
| O=C(c1ccc(Cl)cc1Cl)C(O)(Cn1cnnc1)c1ccc(Cl)cc1 (stereo not drawn) | > 100 µg/mL | > 100 µg/mL | > 100 µg/mL | – | > 20 µg/mL | – | – | – |
| OC(c1ccc(Cl)cc1)C(O)(Cn1ccnc1)c1ccc(Cl)cc1 (stereo not drawn) | > 100 µg/mL | 50 µg/mL (≈ 138 µM) | > 100 µg/mL | – | > 20 µg/mL | – | – | – |
| CC(C)C(=O)C(O)(Cn1cnnc1)c1ccc(Cl)cc1Cl (stereo not drawn) | > 100 µg/mL | 50 µg/mL (≈ 152 µM) | > 100 µg/mL | – | 2.5 µg/mL | – | – | – |
| CC(C)[C@H]1OC(=O)O[C@]1(Cn1cncn1)c1ccc(Cl)cc1 | > 100 µg/mL | 1.6 µg/mL (≈ 4.97 µM) | > 100 µg/mL | – | 0.31 µg/mL | – | – | – |
| CC(O)(c1ccc(Cl)cc1)C(O)(Cn1ccnc1)c1ccc(Cl)cc1 (stereo not drawn) | > 100 µg/mL | 0.8 µg/mL (≈ 2.12 µM) | > 100 µg/mL | – | 1.25 µg/mL | – | – | – |
| Cc1ccc([C@H]2OC(=O)O[C@]2(Cn2cncn2)c2ccccc2Cl)cc1 | > 100 µg/mL | 3.1 µg/mL (≈ 8.38 µM) | > 100 µg/mL | – | 0.63 µg/mL | – | – | – |
| Cc1ccc([C@H]2OC(=O)O[C@]2(Cn2cncn2)c2ccc(C)cc2)cc1 | > 100 µg/mL | 3.1 µg/mL (≈ 8.87 µM) | > 100 µg/mL | – | 1.25 µg/mL | – | – | – |
| CC(O)(c1ccc(Cl)cc1)C(O)(Cn1ccnc1)c1ccc(F)cc1 (stereo not drawn) | > 100 µg/mL | 1.6 µg/mL (≈ 4.43 µM) | > 100 µg/mL | – | 10 µg/mL | – | – | – |
| OC(c1ccc(F)cc1)C(O)(Cn1cncn1)c1ccc(Cl)cc1Cl (stereo in doubt; 105) | – | – | – | 25 µg/mL (≈ 65.4 µM) | – | >100 µg/mL | 5 µg/mL | >100 µg/mL |
| CCCC(=O)C(O)(Cn1cncn1)c1ccccc1Cl (stereo not drawn) | 100 µg/mL (≈ 340 µM) | 0.8 µg/mL (≈ 2.72 µM) | > 100 µg/mL | – | 0.04 µg/mL | – | – | – |
| O=C1O[C@H](c2ccc(Cl)cc2)[C@](Cn2cncn2)(c2ccc(Cl)cc2Cl)O1 (relative stereo) | > 100 µg/mL | – | > 100 µg/mL | 25 µg/mL (≈ 58.9 µM) | – | – | >20 µg/mL | – |
| O=S1O[C@H](c2ccc(Cl)cc2)[C@@](Cn2cncn2)(c2ccc(Cl)cc2Cl)O1 (stereo partly drawn) | 25 µg/mL (≈ 56.2 µM) | 0.1 µg/mL (≈ 0.225 µM) | 50 µg/mL (≈ 112 µM) | – | 0.16 µg/mL | – | – | – |
| CC(C)C(C)(O)C(O)(Cn1cncn1)c1ccc(Cl)cc1Cl (stereo in doubt; 169) | 50 µg/mL (≈ 145 µM) | 0.1 µg/mL (≈ 0.29 µM) | > 100 µg/mL | – | 0.08 µg/mL | – | – | – |
| O=C(c1ccccc1)C(O)(Cn1cnnc1)c1ccccc1 (stereo not drawn) | > 100 µg/mL | > 100 µg/mL | > 100 µg/mL | – | > 20 µg/mL | – | – | – |
| O=C1O[C@H](c2cccc(Cl)c2)[C@@](Cn2cncn2)(c2cccc(Cl)c2)O1 | > 100 µg/mL | 6.3 µg/mL (≈ 16.1 µM) | 100 µg/mL (≈ 256 µM) | – | > 20 µg/mL | – | – | – |
| CC(O)(c1ccc(F)cc1)C(O)(Cn1ccnc1)c1ccccc1Cl (stereo not drawn) | 100 µg/mL (≈ 277 µM) | 0.1 µg/mL (≈ 0.277 µM) | > 100 µg/mL | – | 1.25 µg/mL | – | – | – |
| CCCC(O)C(O)(Cn1cncn1)c1ccc(Cl)cc1Cl (stereo not drawn) | 50 µg/mL (≈ 151 µM) | 0.1 µg/mL (≈ 0.303 µM) | > 100 µg/mL | – | 0.04 µg/mL | – | – | – |

Continued, in another order:

| MIC [1, 5] | MIC [2, 6] | MIC [4, 7] | MIC [2] | SMILES | minimal effective concentration [3] | MIC [1] | MEC [3] | MIC [4] |
| --- | --- | --- | --- | --- | --- | --- | --- | --- |
| > 100 µg/mL | 100 µg/mL (≈ 366 µM) | > 100 µg/mL | – | O=C(c1ccco1)C(O)(Cn1cncn1)c1ccco1 (stereo not drawn) | > 20 µg/mL | – | – | – |
| > 100 µg/mL | 1.6 µg/mL (≈ 4.83 µM) | > 100 µg/mL | – | OC(c1ccc(F)cc1)C(O)(Cn1cncn1)c1ccc(F)cc1 (stereo not drawn) | 10 µg/mL | – | – | – |
| > 100 µg/mL | 0.1 µg/mL (≈ 0.264 µM) | > 100 µg/mL | – | O=C(c1ccc(F)cc1)C(O)(Cn1ccnc1)c1ccc(Cl)cc1Cl (stereo not drawn) | 1.25 µg/mL | – | – | – |
| > 100 µg/mL | 6.3 µg/mL (≈ 25.5 µM) | > 100 µg/mL | – | CC(C)(O)C(O)(Cn1cncn1)c1ccccc1 (stereo not drawn) | > 20 µg/mL | – | – | – |
| > 100 µg/mL | 0.8 µg/mL (≈ 2.43 µM) | > 100 µg/mL | – | OC(c1ccccc1Cl)C(O)(Cn1cncn1)c1ccccc1 (stereo not drawn) | > 20 µg/mL | – | – | – |
| – | – | – | 0.1 µg/mL (≈ 0.252 µM) | CC(O)(c1ccc(F)cc1)C(O)(Cn1cncn1)c1ccc(Cl)cc1Cl (stereo in doubt; 174) | – | 50 µg/mL (≈ 126 µM) | 0.31 µg/mL | 100 µg/mL (≈ 252 µM) |
| > 100 µg/mL | 50 µg/mL (≈ 138 µM) | > 100 µg/mL | – | O=C(c1ccc(Cl)cc1)C(O)(Cn1cnnc1)c1ccc(Cl)cc1 (stereo not drawn) | > 20 µg/mL | – | – | – |
| > 100 µg/mL | – | > 100 µg/mL | 6.3 µg/mL (≈ 21.3 µM) | CCCC(O)C(O)(Cn1cncn1)c1ccc(Cl)cc1 (stereo in doubt; 107) | 0.16 µg/mL | – | – | – |
| > 100 µg/mL | 1.56 µg/mL (≈ 4.85 µM) | > 100 µg/mL | – | Cc1ccc(C(=O)C(O)(Cn2cncn2)c2ccc(C)cc2)cc1 (stereo not drawn) | 20 µg/mL | – | – | – |
| > 100 µg/mL | 0.79 µg/mL (≈ 2.4 µM) | 100 µg/mL (≈ 304 µM) | – | O=C(c1ccc(F)cc1)C(O)(Cn1cncn1)c1ccc(F)cc1 (stereo not drawn) | 10 µg/mL | – | – | – |
| > 100 µg/mL | 0.4 µg/mL (≈ 1.11 µM) | > 100 µg/mL | – | CC(O)(c1ccc(Cl)cc1)C(O)(Cn1cncn1)c1ccc(F)cc1 (stereo not drawn) | 2.5 µg/mL | – | – | – |
| > 100 µg/mL | 50 µg/mL (≈ 141 µM) | > 100 µg/mL | – | COc1ccc(C(=O)C(O)(Cn2cnnc2)c2ccc(OC)cc2)cc1 (stereo not drawn) | 2.5 µg/mL | – | – | – |
| > 100 µg/mL | 3.1 µg/mL (≈ 8.51 µM) | > 100 µg/mL | – | OC(c1cccc(Cl)c1)C(O)(Cn1cncn1)c1cccc(Cl)c1 (stereo not drawn) | > 20 µg/mL | – | – | – |
| > 100 µg/mL | > 100 µg/mL | > 100 µg/mL | – | O=C(c1ccc(F)cc1)C(O)(Cn1cnnc1)c1ccc(F)cc1 (stereo not drawn) | > 20 µg/mL | – | – | – |
| 50 µg/mL (≈ 170 µM) | 0.8 µg/mL (≈ 2.72 µM) | > 100 µg/mL | – | CCCC(O)(Cn1cncn1)C(=O)c1ccc(Cl)cc1 (stereo not drawn) | 0.31 µg/mL | – | – | – |
| > 100 µg/mL | 0.2 µg/mL (≈ 0.621 µM) | 100 µg/mL (≈ 311 µM) | – | CCCCCC(O)(Cn1cncn1)C(=O)c1ccc(Cl)cc1 (stereo not drawn) | 0.63 µg/mL | – | – | – |
| 50 µg/mL (≈ 161 µM) | 1.6 µg/mL (≈ 5.16 µM) | > 100 µg/mL | – | CC(C)C(O)(Cn1cncn1)C(C)(O)c1ccc(Cl)cc1 (stereo not drawn) | 5 µg/mL | – | – | – |
| > 100 µg/mL | 0.6 µg/mL (≈ 1.85 µM) | > 100 µg/mL | – | CCCCC(O)(Cn1cncn1)C(C)(O)c1ccc(Cl)cc1 (stereo in doubt; 191) | 1.25 µg/mL | – | – | – |
| > 100 µg/mL | 1.6 µg/mL (≈ 4.88 µM) | > 100 µg/mL | – | O=C(c1ccccc1Cl)C(O)(Cn1cncn1)c1ccccc1 (stereo not drawn) | > 20 µg/mL | – | – | – |
| > 100 µg/mL | 12.5 µg/mL (≈ 35.4 µM) | > 100 µg/mL | – | COc1ccc(C(=O)C(O)(Cn2cncn2)c2ccc(OC)cc2)cc1 (stereo not drawn) | > 20 µg/mL | – | – | – |
